Test results reported in ChEMBL document CHEMBL1131139, “Synthesis and antibacterial activity of ketolides (6-O-methyl-3-oxoerythromycin derivatives): a new class of antibacterials highly potent against macrolide-resistant and -susceptible respiratory pathogens” (1998).
In brackets after ≈: the same amount, converted by molar mass.

Experiments:
Assay type in all cases: functional
Haemophilus influenzae [1] = assay: In vitro inhibitory activity against Haemophilus influenzae (351CB12)
Procedure, shortened: (§1)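 Two-fold agar dilution on Mueller-Hinton agar (pH 7.4). Inoculum from overnight plate cultures suspended in Mueller-Hinton broth, adjusted to 10^9 CFU/mL, diluted 1:200 and spotted by multipoint inoculator at about 10^4 CFU/spot. Plates incubated 37 °C for 20 h. MIC taken as lowest concentration with no visible growth.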

Streptococcus pneumoniae [2] = assay: In vitro inhibitory activity against Streptococcus pneumoniae (032UC1); procedure, shortened: as §1
Haemophilus influenzae [3] = assay: In vitro inhibitory activity against Haemophilus influenzae (351HT3); procedure, shortened: as §1
Escherichia coli = assay: In vitro inhibitory activity against Escherichia coli (250 UC5); procedure, shortened: as §1
Streptococcus pneumoniae [4] = assay: In vitro inhibitory activity against Streptococcus pneumoniae (EryRc 030SJ1); procedure, shortened: as §1
Streptococcus pneumoniae [5] = assay: In vitro inhibitory activity against Streptococcus pneumoniae (EryRi 030SJ5i); procedure, shortened: as §1
Streptococcus pyogenes = assay: In vitro inhibitory activity against Streptococcus pyogenes (02A1UC1); procedure, shortened: as §1
[6] = system: Staphylococcus epidermidis; assay: In vitro inhibitory activity against Staphylococcus epidermidis (EryRi 012GO11i); procedure, shortened: as §1
Staphylococcus aureus [7] = assay: In vitro inhibitory activity against Staphylococcus aureus (011UC4); procedure, shortened: as §1
Staphylococcus aureus [8] = assay: In vitro inhibitory activity against Staphylococcus aureus (EryRi 011GO25i); procedure, shortened: as §1
Staphylococcus aureus [9] = assay: In vitro inhibitory activity against Staphylococcus aureus (EryRc 011CB20); procedure, shortened: as §1

SMILES: CC[C@H]1OC(=O)[C@H](C)C(=O)[C@H](C)[C@@H](O[C@@H]2O[C@H](C)C[C@H](N(C)C)[C@H]2O)[C@](C)(OC)C[C@@H](C)C(=O)[C@H](C)[C@H]2NC(=O)O[C@@]21C
- MIC (Haemophilus influenzae [1]): 5 µg/mL (≈ 8.16 µM)
- MIC (Streptococcus pneumoniae [2]): 0.02 µg/mL (≈ 0.0326 µM)
- MIC (Haemophilus influenzae [3]): 5 µg/mL (≈ 8.16 µM)
- MIC (Escherichia coli): 40 µg/mL (≈ 65.3 µM)
- MIC (Streptococcus pneumoniae [4]): 5 µg/mL (≈ 8.16 µM)
- MIC (Streptococcus pneumoniae [5]): 2.5 µg/mL (≈ 4.08 µM)
- MIC (Streptococcus pyogenes): 0.04 µg/mL (≈ 0.0653 µM)
- MIC [6]: 10 µg/mL (≈ 16.3 µM)
- MIC (Staphylococcus aureus [7]): 0.6 µg/mL (≈ 0.979 µM)
- MIC (Staphylococcus aureus [8]): 0.6 µg/mL (≈ 0.979 µM)
- MIC (Staphylococcus aureus [9]): 40 µg/mL (≈ 65.3 µM)

SMILES: CC[C@H]1OC(=O)[C@H](C)C(=O)[C@H](C)[C@@H](O[C@@H]2O[C@H](C)C[C@H](N(C)C)[C@H]2O)[C@](C)(OC)C[C@@H](C)/C(=N/OCOCCOC)[C@H](C)[C@@H](O)[C@]1(C)O
- MIC (Haemophilus influenzae [1]): 40 µg/mL (≈ 57.9 µM)
- MIC (Streptococcus pneumoniae [2]): 0.15 µg/mL (≈ 0.217 µM)
- MIC (Haemophilus influenzae [3]): 40 µg/mL (≈ 57.9 µM)
- MIC (Escherichia coli): 40 µg/mL (≈ 57.9 µM)
- MIC (Streptococcus pneumoniae [4]): 40 µg/mL (≈ 57.9 µM)
- MIC (Streptococcus pneumoniae [5]): 10 µg/mL (≈ 14.5 µM)
- MIC (Streptococcus pyogenes): 0.15 µg/mL (≈ 0.217 µM)
- MIC [6]: 1.2 µg/mL (≈ 1.74 µM)
- MIC (Staphylococcus aureus [7]): 1.2 µg/mL (≈ 1.74 µM)
- MIC (Staphylococcus aureus [8]): 2.5 µg/mL (≈ 3.62 µM)
- MIC (Staphylococcus aureus [9]): 40 µg/mL (≈ 57.9 µM)

SMILES: CC[C@H]1OC(=O)[C@H](C)C(=O)[C@H](C)[C@@H](O[C@@H]2O[C@H](C)C[C@H](N(C)C)[C@H]2O)[C@](C)(OC)C[C@@H](C)/C(=N\O)[C@H](C)[C@@H](O)[C@]1(C)O
- MIC (Haemophilus influenzae [1]): 1.2 µg/mL (≈ 1.99 µM)
- MIC (Streptococcus pneumoniae [2]): 0.08 µg/mL (≈ 0.133 µM)
- MIC (Haemophilus influenzae [3]): 20 µg/mL (≈ 33.2 µM)
- MIC (Escherichia coli): 40 µg/mL (≈ 66.4 µM)
- MIC (Streptococcus pneumoniae [4]): 40 µg/mL (≈ 66.4 µM)
- MIC (Streptococcus pneumoniae [5]): 40 µg/mL (≈ 66.4 µM)
- MIC (Streptococcus pyogenes): 0.15 µg/mL (≈ 0.249 µM)
- MIC [6]: 0.6 µg/mL (≈ 0.995 µM)
- MIC (Staphylococcus aureus [7]): 0.3 µg/mL (≈ 0.498 µM)
- MIC (Staphylococcus aureus [8]): 1.2 µg/mL (≈ 1.99 µM)
- MIC (Staphylococcus aureus [9]): 40 µg/mL (≈ 66.4 µM)

SMILES: CC[C@H]1OC(=O)[C@H](C)C(=O)[C@H](C)[C@@H](O[C@@H]2O[C@H](C)C[C@H](N(C)C)[C@H]2O)[C@](C)(OC)C[C@@H](C)/C(=N\OCCNCc2ccccc2)[C@H](C)[C@@H](O)[C@]1(C)O
- MIC (Haemophilus influenzae [1]): 40 µg/mL (≈ 54.4 µM)
- MIC (Streptococcus pneumoniae [2]): 0.15 µg/mL (≈ 0.204 µM)
- MIC (Haemophilus influenzae [3]): 40 µg/mL (≈ 54.4 µM)
- MIC (Escherichia coli): 40 µg/mL (≈ 54.4 µM)
- MIC (Streptococcus pneumoniae [4]): 40 µg/mL (≈ 54.4 µM)
- MIC (Streptococcus pneumoniae [5]): 40 µg/mL (≈ 54.4 µM)
- MIC (Streptococcus pyogenes): 0.6 µg/mL (≈ 0.815 µM)
- MIC [6]: 5 µg/mL (≈ 6.79 µM)
- MIC (Staphylococcus aureus [7]): 0.6 µg/mL (≈ 0.815 µM)
- MIC (Staphylococcus aureus [8]): 5 µg/mL (≈ 6.79 µM)
- MIC (Staphylococcus aureus [9]): 40 µg/mL (≈ 54.4 µM)

SMILES: CC[C@H]1OC(=O)[C@H](C)C(=O)[C@H](C)[C@@H](O[C@@H]2O[C@H](C)C[C@H](N(C)C)[C@H]2O)[C@](C)(OC)C[C@@H](C)C(=O)[C@H](C)[C@H]2N(CCCCc3ccccc3)C(=O)O[C@]12C
- MIC (Haemophilus influenzae [1]): 2.5 µg/mL (≈ 3.36 µM)
- MIC (Streptococcus pneumoniae [2]): 0.02 µg/mL (≈ 0.0268 µM)
- MIC (Haemophilus influenzae [3]): 1.2 µg/mL (≈ 1.61 µM)
- MIC (Escherichia coli): 40 µg/mL (≈ 53.7 µM)
- MIC (Streptococcus pneumoniae [4]): 0.15 µg/mL (≈ 0.201 µM)
- MIC (Streptococcus pneumoniae [5]): 0.3 µg/mL (≈ 0.403 µM)
- MIC (Streptococcus pyogenes): 0.02 µg/mL (≈ 0.0268 µM)
- MIC [6]: 0.04 µg/mL (≈ 0.0537 µM)
- MIC (Staphylococcus aureus [7]): 0.08 µg/mL (≈ 0.107 µM)
- MIC (Staphylococcus aureus [8]): 0.15 µg/mL (≈ 0.201 µM)
- MIC (Staphylococcus aureus [9]): 40 µg/mL (≈ 53.7 µM)

SMILES: CC[C@H]1OC(=O)[C@H](C)C(=O)[C@H](C)[C@@H](O[C@@H]2O[C@H](C)C[C@H](N(C)C)[C@H]2O)[C@](C)(OC)C[C@@H](C)/C(=N\OC2CCNC2)[C@H](C)[C@@H](O)[C@]1(C)O (some centres undefined)
- MIC (Haemophilus influenzae [1]): 5 µg/mL (≈ 7.44 µM)
- MIC (Streptococcus pneumoniae [2]): 0.02 µg/mL (≈ 0.0298 µM)
- MIC (Haemophilus influenzae [3]): 10 µg/mL (≈ 14.9 µM)
- MIC (Escherichia coli): 40 µg/mL (≈ 59.5 µM)
- MIC (Streptococcus pneumoniae [4]): 10 µg/mL (≈ 14.9 µM)
- MIC (Streptococcus pneumoniae [5]): 40 µg/mL (≈ 59.5 µM)
- MIC (Streptococcus pyogenes): 0.04 µg/mL (≈ 0.0595 µM)
- MIC [6]: 6 µg/mL (≈ 8.93 µM)
- MIC (Staphylococcus aureus [7]): 0.15 µg/mL (≈ 0.223 µM)
- MIC (Staphylococcus aureus [8]): 5 µg/mL (≈ 7.44 µM)
- MIC (Staphylococcus aureus [9]): 40 µg/mL (≈ 59.5 µM)

SMILES: CC[C@H]1OC(=O)[C@H](C)C(=O)[C@H](C)[C@@H](O[C@@H]2O[C@H](C)C[C@H](N(C)C)[C@H]2O)[C@](C)(OC)C[C@@H](C)/C(=N\O[C@@H]2CCCN(Cc3ccc(-c4ccccc4)cc3)C2)[C@H](C)[C@@H](O)[C@]1(C)O
- MIC (Haemophilus influenzae [1]): 10 µg/mL (≈ 11.7 µM)
- MIC (Streptococcus pneumoniae [2]): 0.3 µg/mL (≈ 0.352 µM)
- MIC (Haemophilus influenzae [3]): 40 µg/mL (≈ 46.9 µM)
- MIC (Escherichia coli): 40 µg/mL (≈ 46.9 µM)
- MIC (Streptococcus pneumoniae [4]): 5 µg/mL (≈ 5.87 µM)
- MIC (Streptococcus pneumoniae [5]): 0.3 µg/mL (≈ 0.352 µM)
- MIC (Streptococcus pyogenes): 0.04 µg/mL (≈ 0.0469 µM)
- MIC [6]: 0.6 µg/mL (≈ 0.704 µM)
- MIC (Staphylococcus aureus [7]): 0.6 µg/mL (≈ 0.704 µM)
- MIC (Staphylococcus aureus [8]): 0.3 µg/mL (≈ 0.352 µM)
- MIC (Staphylococcus aureus [9]): 20 µg/mL (≈ 23.5 µM)

SMILES: CC[C@H]1OC(=O)[C@H](C)C(=O)[C@H](C)[C@@H](O[C@@H]2O[C@H](C)C[C@H](N(C)C)[C@H]2O)[C@](C)(OC)C[C@@H](C)/C(=N\OC2CCCN(CCCc3ccc(O)cc3)C2)[C@H](C)[C@@H](O)[C@]1(C)O (some centres undefined)
- MIC (Haemophilus influenzae [1]): 1.2 µg/mL (≈ 1.46 µM)
- MIC (Streptococcus pneumoniae [2]): 0.02 µg/mL (≈ 0.0244 µM)
- MIC (Haemophilus influenzae [3]): 5 µg/mL (≈ 6.1 µM)
- MIC (Escherichia coli): 40 µg/mL (≈ 48.8 µM)
- MIC (Streptococcus pneumoniae [4]): 0.6 µg/mL (≈ 0.732 µM)
- MIC (Streptococcus pneumoniae [5]): 0.15 µg/mL (≈ 0.183 µM)
- MIC (Streptococcus pyogenes): 0.04 µg/mL (≈ 0.0488 µM)
- MIC [6]: 0.3 µg/mL (≈ 0.366 µM)
- MIC (Staphylococcus aureus [7]): 0.08 µg/mL (≈ 0.0976 µM)
- MIC (Staphylococcus aureus [8]): 0.6 µg/mL (≈ 0.732 µM)
- MIC (Staphylococcus aureus [9]): 40 µg/mL (≈ 48.8 µM)

SMILES: CC[C@H]1OC(=O)[C@H](C)C(=O)[C@H](C)[C@@H](O[C@@H]2O[C@H](C)C[C@H](N(C)C)[C@H]2O)[C@](C)(OC)C[C@@H](C)/C(=N\OC2CCCN(C)C2)[C@H](C)[C@@H](O)[C@]1(C)O (some centres undefined)
- MIC (Haemophilus influenzae [1]): 10 µg/mL (≈ 14.3 µM)
- MIC (Streptococcus pneumoniae [2]): 0.02 µg/mL (≈ 0.0286 µM)
- MIC (Haemophilus influenzae [3]): 10 µg/mL (≈ 14.3 µM)
- MIC (Escherichia coli): 40 µg/mL (≈ 57.1 µM)
- MIC (Streptococcus pneumoniae [4]): 10 µg/mL (≈ 14.3 µM)
- MIC (Streptococcus pneumoniae [5]): 40 µg/mL (≈ 57.1 µM)
- MIC (Streptococcus pyogenes): 0.04 µg/mL (≈ 0.0571 µM)
- MIC [6]: 0.6 µg/mL (≈ 0.857 µM)
- MIC (Staphylococcus aureus [7]): 0.08 µg/mL (≈ 0.114 µM)
- MIC (Staphylococcus aureus [8]): 0.3 µg/mL (≈ 0.429 µM)
- MIC (Staphylococcus aureus [9]): 40 µg/mL (≈ 57.1 µM)
